Here are results for 16 molecules from ChEMBL document CHEMBL4308887, “Synthesis and biological evaluation of clovamide analogues with catechol functionality as potent Parkinson's disease agents in vitro and in vivo” (Bioorg Med Chem Lett, 2019).

Each structure is given as a SMILES string. pEC50: −log10 of the molar value.

In assay [1] the test system is SH-SY5Y. Kind of assay: Neuroprotection against H2O2-induced cell death in human SH-SY5Y cells at 100 uM preincubated for 6 hrs followed by H2O2 addition and measured after 24 hrs by MTT assay relative to control. It counts as functional. The procedure, abridged: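 Human SH-SY5Y neuroblastoma cells pretreated with compound at 100 μM for 6 h, then exposed to 600 μM H₂O₂ for 24 h; viability read by MTT and expressed as protection rate relative to untreated control. DMSO below 0.1% in all groups. Primary single-concentration screen; three independent experiments.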
For orientation: Tetrazolium assays rely on reduction of a dye to a coloured formazan, in cell work by metabolically active cells.

Assay [2] concerns SH-SY5Y. The assay is described as follows: Neuroprotection against H2O2-induced cell death in human SH-SY5Y cells preincubated for 6 hrs followed by H2O2 addition and measured after 24 hrs by MTT assay. It is filed as functional, cell-based. In outline: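 Primary screen at 100 μM, then dose-response. SH-SY5Y cells pretreated, then exposed to 600 μM H₂O₂ (the level chosen from a 100–1000 μM, 24 h viability titration). EC₅₀ is the concentration giving 50% of maximal effect. N-acetyl-L-cysteine served as positive control. DMSO below 0.1%. Mean ± S.E.M. of three experiments.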

`COC(=O)[C@H](Cc1ccccc1)NC(=O)/C=C/c1ccc(O)cc1` came in with an Activity in assay [1] of under 50%.
In general, pEC50 refers to the negative decadic logarithm of the EC50, by convention in mol/L. High values mean a low EC50, low ones a high EC50. With `COC(=O)[C@H](Cc1ccc(O)cc1)NC(=O)/C=C/c1ccc(O)c(O)c1`, the pEC50 in assay [2] is 4.95. Moreover, in assay [1], the Activity is on record as over 50%.
Take `COC(=O)[C@H](Cc1ccc(O)cc1)NC(=O)/C=C/c1ccc(O)cc1`: the Activity in assay [1] was under 50%.
With `COC(=O)[C@H](Cc1ccccc1)NC(=O)/C=C/c1ccccc1`, the Activity in assay [1] is recorded as under 50%.
With `COC(=O)[C@H](Cc1ccc(O)cc1)NC(=O)/C=C/c1ccccc1`, in assay [1], the Activity was under 50%.
`COC(=O)[C@H](Cc1ccc(O)c(O)c1)NC(=O)/C=C/c1ccc(O)cc1` showed a pEC50 in assay [2] of 4.72. This molecule showed an Activity in assay [1] of over 50%.
In assay [2], `COC(=O)[C@H](Cc1ccc(O)c(O)c1)NC(=O)/C=C/c1ccc(O)c(OC)c1` had a pEC50 of 4.62. The molecule further yielded an Activity in assay [1] of over 50%.
`COC(=O)[C@H](Cc1ccccc1)NC(=O)/C=C/c1ccc(O)c(OC)c1` registered an Activity in assay [1] of under 50%.
As to `COC(=O)[C@H](Cc1ccc(O)cc1)NC(=O)/C=C/c1cccc(O)c1`, the Activity in assay [1] is on record as under 50%.
Same read-out and setting: for `COC(=O)[C@H](Cc1ccccc1)NC(=O)/C=C/c1cccc(O)c1` the value was under 50%; for `COC(=O)[C@H](Cc1ccc(O)cc1)NC(=O)/C=C/c1cccc(OC)c1`, under 50%.
`COC(=O)[C@H](Cc1ccc(O)c(O)c1)NC(=O)/C=C/c1cccc(O)c1` gave a pEC50 in assay [2] of 4.76. In assay [1], this molecule came in with an Activity of over 50%.
As for `CC(=O)N[C@@H](CS)C(=O)O` [ACETYLCYSTEINE], the pEC50 in assay [2] is 2.77.
`O=C(O)/C=C/c1ccc(O)c(O)c1` [CAFFEIC ACID]: the pEC50 in assay [2] was 4.47.
Consider `COC(=O)[C@H](Cc1ccc(O)c(O)c1)NC(=O)/C=C/c1ccc(O)c(O)c1` [N-CAFFEOYL-DOPA METHYL ESTER], for which the pEC50 in assay [2] was 4.81. Moreover, the Activity in assay [1] is over 50%.
In assay [2], `COC(=O)[C@H](Cc1ccc(O)c(O)c1)NC(=O)/C=C/c1ccccc1` [N-CINNAMOYL-DOPA METHYL ESTER] showed a pEC50 of 4.84. Besides, the Activity in assay [1] was over 50%.
